Measured values: ChEMBL document CHEMBL1649231, “In vitro activities of panduratin A against clinical Staphylococcus strains” (2009)

Tests used:
Format in all cases: functional
Staphylococcus hominis [1] = assay: Bactericidal activity against methicillin-susceptible coagulase-negative Staphylococcus hominis after 24 hrs by plate counting method
Procedure, shortened: (§1)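 Clinical staphylococcal isolates from patient body fluids, blood, genital secretions, pus or sputum; species by conventional methods or Vitek. Twofold dilutions in Mueller-Hinton broth, inoculum 5 × 10^5 CFU/ml, 37°C aerobic 24 h (CLSI M7-A6 microdilution). About 100 μl from each well without visible growth spread on MHA; 37°C 24 h. MBC = lowest concentration giving no growth on agar.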

Staphylococcus simulans [2] = assay: Antimicrobial activity against methicillin-resistant coagulase-negative Staphylococcus simulans after 24 hrs by broth microdilution method
Procedure, shortened: (§2)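 Clinical isolates came from blood, body fluids, genital secretions, pus or sputum, identified conventionally or by Vitek. MICs were run by CLSI M7-A6 broth microdilution in Mueller-Hinton broth with 5 × 10^5 CFU/ml inoculum. Agents were twofold serially diluted, starting from 10% DMSO. Drug-free and uninoculated controls were included. Plates were incubated aerobically at 37°C for 24 h; MIC is the lowest concentration giving no visible growth.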

[3] = tested on: Staphylococcus haemolyticus; assay: Antimicrobial activity against methicillin-susceptible coagulase-negative Staphylococcus haemolyticus assessed as susceptible isolates after 24 hrs by broth microdilution method
[4] = tested on: Staphylococcus haemolyticus; assay: Antimicrobial activity against methicillin-susceptible coagulase-negative Staphylococcus haemolyticus after 24 hrs by broth microdilution method; procedure, shortened: as §2
Staphylococcus hominis [5] = assay: Antimicrobial activity against methicillin-susceptible coagulase-negative Staphylococcus hominis after 24 hrs by broth microdilution method; procedure, shortened: as §2
Mammaliicoccus sciuri [6] = assay: Antimicrobial activity against methicillin-susceptible coagulase-negative Staphylococcus sciuri assessed as resistant isolates after 24 hrs by broth microdilution method
[7] = tested on: Staphylococcus epidermidis; assay: Bactericidal activity against methicillin-resistant coagulase-negative Staphylococcus epidermidis after 24 hrs by plate counting method
Staphylococcus simulans [8] = assay: Antimicrobial activity against methicillin-susceptible coagulase-negative Staphylococcus simulans after 24 hrs by broth microdilution method; procedure, shortened: as §2
Staphylococcus hominis [9] = assay: Antimicrobial activity against methicillin-resistant coagulase-negative Staphylococcus hominis assessed as resistant isolates after 24 hrs by broth microdilution method
[10] = tested on: Staphylococcus epidermidis; assay: Antimicrobial activity against methicillin-resistant coagulase-negative Staphylococcus epidermidis assessed as resistant isolates after 24 hrs by broth microdilution method
Mammaliicoccus sciuri [11] = assay: Antimicrobial activity against methicillin-resistant coagulase-negative Staphylococcus sciuri after 24 hrs by broth microdilution method; procedure, shortened: as §2
Staphylococcus hominis [12] = assay: Bactericidal activity against methicillin-resistant coagulase-negative Staphylococcus hominis after 24 hrs by plate counting method
Staphylococcus aureus [13] = assay: Bactericidal activity against methicillin-susceptible Staphylococcus aureus after 24 hrs by plate counting method; procedure, shortened: as §1
Mammaliicoccus sciuri [14] = assay: Antimicrobial activity against methicillin-resistant coagulase-negative Staphylococcus sciuri assessed as resistant isolates after 24 hrs by broth microdilution method
Staphylococcus aureus [15] = assay: Antimicrobial activity against methicillin-susceptible Staphylococcus aureus assessed as resistant isolates after 24 hrs by broth microdilution method
[16] = tested on: Staphylococcus haemolyticus; assay: Antimicrobial activity against methicillin-susceptible coagulase-negative Staphylococcus haemolyticus assessed as resistant isolates after 24 hrs by broth microdilution method
[17] = tested on: Staphylococcus epidermidis; assay: Bactericidal activity against methicillin-susceptible coagulase-negative Staphylococcus epidermidis after 24 hrs by plate counting method; procedure, shortened: as §1
Staphylococcus aureus [18] = assay: Antimicrobial activity against methicillin-susceptible Staphylococcus aureus after 24 hrs by broth microdilution method; procedure, shortened: as §2
Staphylococcus aureus [19] = assay: Bactericidal activity against methicillin-resistant Staphylococcus aureus after 24 hrs by plate counting method
Staphylococcus simulans [20] = assay: Antimicrobial activity against methicillin-susceptible coagulase-negative Staphylococcus simulans assessed as susceptible isolates after 24 hrs by broth microdilution method
Procedure, shortened: (§3)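 Clinical isolates from blood, body fluids, pus, sputum or genital secretions, identified conventionally or by Vitek, were tested alongside ATCC 29213 and ATCC 12228 controls. CLSI M7-A6 broth microdilution in Mueller-Hinton broth used twofold dilutions from a 10% DMSO solution and 5 × 10^5 CFU/ml inoculum. Drug-free and uninoculated wells served as controls; incubation was aerobic at 37°C for 24 h. MIC was the lowest concentration with no visible growth.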

[21] = tested on: Staphylococcus epidermidis; assay: Antimicrobial activity against methicillin-susceptible coagulase-negative Staphylococcus epidermidis after 24 hrs by broth microdilution method; procedure, shortened: as §2
Staphylococcus simulans [22] = assay: Bactericidal activity against methicillin-resistant coagulase-negative Staphylococcus simulans after 24 hrs by plate counting method; procedure, shortened: as §1
Staphylococcus aureus [23] = assay: Antimicrobial activity against methicillin-resistant Staphylococcus aureus after 24 hrs by broth microdilution method; procedure, shortened: as §2
Staphylococcus hominis [24] = assay: Antimicrobial activity against methicillin-susceptible coagulase-negative Staphylococcus hominis assessed as resistant isolates after 24 hrs by broth microdilution method
[25] = tested on: Staphylococcus haemolyticus; assay: Bactericidal activity against methicillin-susceptible coagulase-negative Staphylococcus haemolyticus after 24 hrs by plate counting method; procedure, shortened: as §1
Staphylococcus aureus [26] = assay: Antimicrobial activity against methicillin-susceptible Staphylococcus aureus assessed as susceptible isolates after 24 hrs by broth microdilution method
[27] = tested on: Staphylococcus epidermidis; assay: Antimicrobial activity against methicillin-resistant coagulase-negative Staphylococcus epidermidis after 24 hrs by broth microdilution method; procedure, shortened: as §2
Mammaliicoccus sciuri [28] = assay: Bactericidal activity against methicillin-susceptible coagulase-negative Staphylococcus sciuri after 24 hrs by plate counting method; procedure, shortened: as §1
[29] = tested on: Staphylococcus epidermidis; assay: Antimicrobial activity against methicillin-susceptible coagulase-negative Staphylococcus epidermidis assessed as resistant isolates after 24 hrs by broth microdilution method
Mammaliicoccus sciuri [30] = assay: Antimicrobial activity against methicillin-susceptible coagulase-negative Staphylococcus sciuri assessed as susceptible isolates after 24 hrs by broth microdilution method; procedure, shortened: as §3
Staphylococcus hominis [31] = assay: Antimicrobial activity against methicillin-susceptible coagulase-negative Staphylococcus hominis assessed as susceptible isolates after 24 hrs by broth microdilution method
Mammaliicoccus sciuri [32] = assay: Bactericidal activity against methicillin-resistant coagulase-negative Staphylococcus sciuri after 24 hrs by plate counting method; procedure, shortened: as §1
Staphylococcus simulans [33] = assay: Antimicrobial activity against methicillin-susceptible coagulase-negative Staphylococcus simulans assessed as resistant isolates after 24 hrs by broth microdilution method
[34] = tested on: Staphylococcus haemolyticus; assay: Antimicrobial activity against methicillin-resistant coagulase-negative Staphylococcus haemolyticus assessed as resistant isolates after 24 hrs by broth microdilution method
[35] = tested on: Staphylococcus haemolyticus; assay: Antimicrobial activity against methicillin-resistant coagulase-negative Staphylococcus haemolyticus after 24 hrs by broth microdilution method; procedure, shortened: as §2
[36] = tested on: Staphylococcus haemolyticus; assay: Bactericidal activity against methicillin-resistant coagulase-negative Staphylococcus haemolyticus after 24 hrs by plate counting method
Mammaliicoccus sciuri [37] = assay: Antimicrobial activity against methicillin-susceptible coagulase-negative Staphylococcus sciuri after 24 hrs by broth microdilution method; procedure, shortened: as §2
[38] = tested on: Staphylococcus epidermidis; assay: Antimicrobial activity against methicillin-susceptible coagulase-negative Staphylococcus epidermidis assessed as susceptible isolates after 24 hrs by broth microdilution method
Staphylococcus hominis [39] = assay: Antimicrobial activity against methicillin-resistant coagulase-negative Staphylococcus hominis after 24 hrs by broth microdilution method; procedure, shortened: as §2
Staphylococcus simulans [40] = assay: Antimicrobial activity against methicillin-resistant coagulase-negative Staphylococcus simulans assessed as resistant isolates after 24 hrs by broth microdilution method
Staphylococcus aureus [41] = assay: Antimicrobial activity against methicillin-resistant Staphylococcus aureus assessed as resistant isolates after 24 hrs by broth microdilution method
Staphylococcus simulans [42] = assay: Bactericidal activity against methicillin-susceptible coagulase-negative Staphylococcus simulans after 24 hrs by plate counting method; procedure, shortened: as §1
[43] = Staphylococcus epidermidis, 24 h
[44] = Staphylococcus haemolyticus, 24 h

CC1(C)S[C@@H]2[C@H](NC(=O)[C@H](N)c3ccccc3)C(=O)N2[C@H]1C(=O)O [AMPICILLIN]
1 µg/mL: MBC (Staphylococcus hominis [1]; Staphylococcus hominis, 24 h) | MBC (Staphylococcus aureus [13]; Staphylococcus aureus, 24 h) | MBC [17, 43] | MBC [25, 44] | MBC (Mammaliicoccus sciuri [28]; Mammaliicoccus sciuri, 24 h)
4 µg/mL: MBC50 (Staphylococcus hominis [1]) | MBC50 [17] | MBC50 [25] | MBC50 (Mammaliicoccus sciuri [28]) | MBC50 (Staphylococcus simulans [42])
256 µg/mL: MBC90 [7] | MBC90 (Staphylococcus hominis [12]) | MBC90 (Staphylococcus aureus [19]) | MBC90 (Staphylococcus simulans [22]) | MBC90 (Mammaliicoccus sciuri [32]) | MBC90 [36]
2 µg/mL: MIC50 [4] | MIC50 (Staphylococcus hominis [5]) | MIC50 (Staphylococcus simulans [8]) | MIC50 [21] | MIC50 (Mammaliicoccus sciuri [37])
128 µg/mL: MBC90 (Staphylococcus hominis [1]) | MBC90 (Staphylococcus aureus [13]) | MBC90 [17] | MBC90 [25] | MBC90 (Mammaliicoccus sciuri [28]) | MBC90 (Staphylococcus simulans [42])
32 µg/mL: MBC50 [7] | MBC50 (Staphylococcus hominis [12]) | MIC50 (Staphylococcus aureus [18]) | MIC90 (Staphylococcus aureus [18]) | MBC (Staphylococcus aureus [19]; Staphylococcus aureus, 24 h) | MBC50 (Staphylococcus simulans [22]) | MBC50 (Mammaliicoccus sciuri [32]) | MBC50 [36]
> 2 µg/mL: MBC [7, 43] | MBC (Staphylococcus hominis [12]; Staphylococcus hominis, 24 h) | MBC (Staphylococcus simulans [22]; Staphylococcus simulans, 24 h) | MBC (Mammaliicoccus sciuri [32]; Mammaliicoccus sciuri, 24 h) | MBC [36, 44]
64 µg/mL: MIC90 (Staphylococcus simulans [2]) | MIC90 (Mammaliicoccus sciuri [11]) | MBC50 (Staphylococcus aureus [13]) | MIC90 (Staphylococcus aureus [23]) | MIC90 [27] | MIC90 [35] | MIC90 (Staphylococcus hominis [39])
0%: Activity [3] | Activity (Staphylococcus simulans [20]) | Activity (Staphylococcus aureus [26]) | Activity (Mammaliicoccus sciuri [30]) | Activity (Staphylococcus hominis [31]) | Activity [38]
100%: Activity (Mammaliicoccus sciuri [6]) | Activity (Staphylococcus hominis [9]) | Activity [10] | Activity (Mammaliicoccus sciuri [14]) | Activity (Staphylococcus aureus [15]) | Activity [16] | Activity (Staphylococcus hominis [24]) | Activity [29] | Activity (Staphylococcus simulans [33]) | Activity [34] | Activity (Staphylococcus simulans [40]) | Activity (Staphylococcus aureus [41])
16 µg/mL: MIC50 (Staphylococcus simulans [2]) | MIC90 [4] | MIC90 (Staphylococcus hominis [5]) | MIC90 (Staphylococcus simulans [8]) | MIC50 (Mammaliicoccus sciuri [11]) | MIC90 [21] | MIC50 (Staphylococcus aureus [23]) | MIC50 [27] | MIC50 [35] | MIC90 (Mammaliicoccus sciuri [37]) | MIC50 (Staphylococcus hominis [39])
